Screening results (PubChem BioAssay)
Most compounds without a hit are left out; they make up all but 5.1% or so of the library.
APP 5'UTR act – APP 5'UTR luciferase reporter activation | SH-SY5Y APP 5'UTR luciferase reporter, luminescence; zero percent = DMSO vehicle wells | activation, % at 2 µM | 1% of 190,000 active | AID 1276;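 active = activation above a set limit, based on mean plus 3 SD of controls, cut at about 140% in these data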
STAT1 act – activators of IFN-gamma induced STAT1 signaling; NIH 3T3 STAT1-luciferase reporter, luminescence; 100% = IFN-gamma alone, no compound; 2.6% of 200,000 active; activation (% of control), % at 5.5 µM;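 active = activation above the screen-wide mean activation plus 3 SD, cut at about 130% in these data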
STAT3 blocker – inhibitors of IL-6 induced STAT3 signaling. U3A cells, IL-6 STAT3-luciferase reporter, luminescence; host cell line lacks STAT1. inhibition, % at 5.5 µM. 0.89% of 190,000 active. AID 862;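 active = inhibition above the mean inhibition across all screened compounds plus 3 SD, cut at about 44% in these data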
STAT1 blocker – STAT1 signaling inhibition; NIH 3T3 STAT1-luciferase reporter, IFN-gamma, luminescence; inhibition, % at 5.5 µM; 0.35% of 200,000 active; AID 920;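 active = inhibition above a set limit, the mean inhibition across all tested compounds plus 3 SD, cut at about 34% in these data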
NF-kB neuron act – raises NF-kB expression in human neuronal cells. fold change at 12.5 µM. AID 1239. 1.6% of 190,000 active. NF-kB reporter expression; stronger effect = higher value; in the data active = fold change above about 3.3
STAT3 act – increases IL-6 driven STAT3 reporter signal; U3A cells, IL-6 STAT3-luciferase reporter, luminescence; 100% = signal with IL-6 EC80 alone; activation (% of control), % at 5.6 µM; 0.91% of 190,000 active; AID 871;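 active = activation above the screen-wide mean of compound activation plus 3 SD, cut at about 130% in these data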
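Material: STAT3-luciferase reporter U3A cells; Probe or stimulus: IL-6 (33 ng/mL); Incubation: compound pre-incubation 1 h before IL-6, then 6 h stimulation at 37 °C; Technique: luminescence from STAT3-driven luciferase reporter; Evaluation: % activation versus median of IL-6-stimulated wells; Controls: IL-6-only high control.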
STAT1 act conf – STAT1 activation, confirmation assay; 97% of 1,200 active; shares compounds with STAT1 act; NIH 3T3 STAT1-luciferase reporter, IFN-gamma potentiation, luminescence; 100% = IFN-gamma EC80 alone, no compound; activation (% of control), % at 5.7 µM;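 active = activation above a set limit carried over from the earlier primary STAT1 screen, cut at about 140% in these data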
NFkB act – counter-screen for STAT1 activators: NF-kappaB activation | activation (% of control), % at 5.7 µM | HEK293T NF-kB luciferase reporter, TNF-alpha stimulated, luminescence; 100% = TNF-alpha with vehicle only | 43% of 1,200 active | AID 1306 | shares compounds with STAT1 act;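 active = activation above the mean of solvent-only control wells plus 3 SD, set per campaign, cut at about 130% in these data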;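 note: TNF-alpha given at a submaximal dose yielding about 80% of full reporter signal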
STAT3 act 2 – counter-screen for STAT1 activators: human STAT3 activation | shares compounds with STAT1 act | U3A cells STAT3-luciferase reporter, IL-6, luminescence; cells lack STAT1; 100 = IL-6 alone, no compound effect | activation (% of control), % at 5.7 µM | 46% of 1,200 active | AID 1316;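 active = activation above the solvent-only control well mean plus 3 SD, set per plate batch, cut at about 110% in these data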;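 note: higher means more STAT3 reporter activation so hits are non-selective activators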
A number is an active result; . = inactive; / = not tested or not shown.

SMILES | APP 5'UTR act | STAT1 act | STAT3 blocker | STAT1 blocker | NF-kB neuron act | STAT3 act | STAT1 act conf | NFkB act | STAT3 act 2
CC(C)CC(COCc1ccc(Cl)cc1)N1CCN(C(=O)c2cccc(C(F)(F)F)c2)CCC1=O (centres undefined) | . | . | . | . | . | . | / | / | /
CCCc1ccc(-c2cc(NC(=O)CSc3nnc(N)s3)n(-c3ccccc3)n2)cc1 | . | 159.4 | . | . | 4.39 | . | 189.0 | 134.4 | 110.8
CC(C)(C)n1ncc2c(=O)n(CC(=O)NCc3ccc(F)cc3)cnc21 | 169.1 | 159.7 | . | . | 3.49 | . | 198.9 | . | 126.9
CC(NC(=S)Nc1ccc(Cl)cc1Cl)C(c1cccs1)N1CCCC1 (centres undefined) | . | . | . | . | . | . | / | / | /
COc1ccc(OC)c(C2NC(=O)c3sc(=S)n(-c4ccccc4)c3N2)c1 (centres undefined) | . | . | . | . | . | . | / | / | /
O=C(NCc1ccncc1)c1ccc(Oc2ccccc2)cc1 | . | . | . | . | . | . | / | / | /
NC(=O)c1ccccc1N/C=C/C(=O)c1ccc(F)cc1 | 136.2 | 153.8 | . | . | 4.19 | . | 189.1 | . | .
Cc1nnc2ccc(-c3ccc(NC(=O)c4ccco4)cc3)nn12 | . | . | . | . | . | . | / | / | /
CCC(=O)Nc1nc(C)c(-c2csc(Nc3ccccn3)n2)s1 | . | 156.6 | . | . | . | . | 160.8 | . | .
COc1ccc(Cn2c(/C=C/c3ccccc3)nc3ccccc32)cc1 | / | 157 | . | . | 6.1 | . | 196 | 150 | 130
Nc1nc2ccc(-c3nc4ccccc4o3)cc2s1 | 157.4 | 152.5 | . | . | 10.3 | . | 230.7 | . | .
COc1cccc(-c2nnc3n2N=C(c2cc(OC)ccc2OC)CS3)c1 | . | . | . | . | . | . | / | / | /
O=C(O)c1ccc(N/N=C/c2ccc(-c3ccccc3)cc2)cc1 | 186 | 220 | . | . | 10 | . | 321 | 162 | .
CCOc1ccc(N/C(C)=C\C(=O)c2ccc3c(c2)OCCO3)cc1 | . | 156 | . | . | 3.4 | . | 220 | 134 | .
COc1ccc(CNC(=S)Nc2cccc(C)c2C)cc1 | . | . | . | . | . | . | / | / | /
Cc1ccccc1CSc1ncc(C#N)c(N)n1 | . | 166 | . | . | . | . | 169 | . | .
Cc1nn(C)cc1C(=O)Nc1cc(Oc2ccc(Cl)cc2)cc([N+](=O)[O-])c1 | . | . | . | . | . | . | / | / | /
CCO[C@H]1OC(C(N)=O)=C[C@@H](c2ccccc2)[C@@H]1CCCO | . | . | / | . | . | / | / | / | /
Cc1ccc(CNC(=O)c2ccc(CN3CCOCC3)cc2)cc1 | . | . | . | . | . | . | / | / | /
CC(=O)c1ccc(NC(=O)c2ccc(NC(=O)CCS(=O)(=O)c3cccs3)cc2)cc1 | . | 157 | . | . | . | . | 169 | . | 113
CCN(CC)S(=O)(=O)c1cccc(NC(=O)COC(=O)C2COc3ccccc3O2)c1 (centres undefined) | . | . | . | . | . | . | / | / | /
CCOC(=O)Cc1csc(NC(=O)CC(C)(C)C)n1 | . | . | . | . | . | . | / | / | /
CC(C)(C)N1C(=O)c2ccc(C(=O)Nc3nccs3)cc2C1=O | . | 154 | . | . | . | . | 174 | . | 117
O=C(Nc1cccc(S(=O)(=O)N2CCCCCC2)c1)c1ccc2ccccc2n1 | . | . | . | . | . | . | / | / | /
Cc1cc(C)nc(NC(=O)Nc2ccc3c(c2)OCO3)c1 | 228 | 156 | . | . | . | . | 204 | . | .
COc1ccccc1C(=O)COC(=O)c1ccc(N(C)C)cc1 | 141.7 | 173.6 | . | . | . | . | 174.8 | 134.3 | 132.0
